An excerpt weighted towards active compounds, which were near 4% of everything screened.
MPTP block: permeability transition pore inhibition; inhibition, % at 10 µM; isolated mouse mitochondria, Ca2+ swelling absorbance, 30 min; 1.4% of 360,000 active; AID 602449;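 active means inhibition of 50% or more, scaled per plate between neutral and stimulator controls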;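 further: 0% = DMSO wells given calcium and 100% = 1 mM EGTA wells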
TAAR1 agonist: human TAAR1 agonism. AID 624467. 0.99% of 360,000 active. activation, % at 3 µM. CHO RD-HGA16 TAAR1, Fluo-8 calcium fluorescence; vehicle wells 0%, saturating PEA agonist 100%. Q96RJ0;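 active means activation above the mean activation of all test compounds in the run plus 3 SD, cut at about 38% in these data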
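Repeats: no replicates (n 1) | Material: CHO-derived RD-HGA16 cells with stable Gα16 and human TAAR1 | Technique: Kinetic Fluo-8 calcium fluorescence | Schedule: 17-24 h seeding, 75 min 37 °C dye, 30 min RT | Evaluation: % activation from peak over basal fluorescence ratio, DMSO-to-PEA scaled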
DAGLB inhibitor: blocks human DAGLB lipase activity. HEK293T DAGLB membrane lysate, EnzChek fluorogenic substrate. Q8NCG7. inhibition, % at 5.17 µM. 0.059% of 340,000 active; in the data active means inhibition above about 34%;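 further: 0% = enzyme with vehicle and 100% = wells lacking enzyme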
Target sequence (Q8NCG7 whole entry, looked up): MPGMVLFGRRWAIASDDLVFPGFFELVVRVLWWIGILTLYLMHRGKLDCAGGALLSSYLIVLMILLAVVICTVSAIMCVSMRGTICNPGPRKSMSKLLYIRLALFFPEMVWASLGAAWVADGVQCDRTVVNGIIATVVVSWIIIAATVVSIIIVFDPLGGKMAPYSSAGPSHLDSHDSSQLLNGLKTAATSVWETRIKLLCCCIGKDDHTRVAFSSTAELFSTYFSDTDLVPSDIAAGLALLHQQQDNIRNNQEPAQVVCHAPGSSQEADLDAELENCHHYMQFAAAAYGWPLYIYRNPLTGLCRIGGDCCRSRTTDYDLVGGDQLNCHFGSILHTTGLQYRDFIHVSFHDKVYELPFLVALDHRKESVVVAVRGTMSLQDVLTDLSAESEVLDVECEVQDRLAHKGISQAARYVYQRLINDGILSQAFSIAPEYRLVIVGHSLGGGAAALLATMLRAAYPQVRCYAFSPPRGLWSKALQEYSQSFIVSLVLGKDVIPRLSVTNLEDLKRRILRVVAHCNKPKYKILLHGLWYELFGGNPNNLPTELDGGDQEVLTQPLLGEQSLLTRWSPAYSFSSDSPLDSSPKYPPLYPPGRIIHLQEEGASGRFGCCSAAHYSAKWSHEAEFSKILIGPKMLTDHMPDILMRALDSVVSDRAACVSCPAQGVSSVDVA
GPR7 antagonist: blocks human GPR7 receptor signaling; GPR7-expressing cells, fluorescence antagonist assay; P48145; inhibition, % at 4.4 µM; 1.1% of 290,000 active; in the data active means inhibition above about 16%, passing the limit was not always enough;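 further: cells stimulated with the agonist NPW; 0% = agonist with vehicle and 100% = vehicle without agonist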
TAAR1 antagonist: antagonists of human TAAR1; 1.5% of 360,000 active; inhibition, % at 3 µM; CHO RD-HGA16 TAAR1, Fluo-8 calcium fluorescence, antagonist;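 active means inhibition above a per-plate cutoff, the mean inhibition of test compounds on that plate plus 3 SD, cut at about 49% in these data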;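 further: 0% = DMSO plus EC80 beta-PEA response and 100% = DMSO alone without agonist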
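Assay system: CHO-derived RD-HGA16 cells stably expressing human TAAR1 plus Gα16. Timing: 140 s kinetic read after compound, 140 s after agonist. Technique: kinetic Fluo-8 calcium fluorescence measurement. Measure: % inhibition of agonist calcium response.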
DAGLB confirm: DAGLB (human) inhibition, confirmation screen; AID 504445; shares compounds with DAGLB inhibitor; 73% of 190 active; HEK293T DAGLB membrane lysate, EnzChek fluorogenic substrate; inhibition, % at 5.17 µM;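 active means mean inhibition over triplicate wells above a set limit taken from the primary lipase screen, cut at about 34% in these data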;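 further: 0% = DAGLB with DMSO and 100% = wells lacking DAGLB enzyme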
Rh123 counter: Rhodamine 123 counter-screen of mitochondrial pore hits | shares compounds with MPTP block | isolated mitochondria, membrane potential, Rhodamine 123 fluorescence | inhibition, % at 10 µM | 78% of 5,000 active; in the data active means inhibition above about 22%;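 further: 0% = DMSO vehicle and 100% = positive control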
Numbers without * were called inactive.

Screening Cc1ccc(NC2=C/C(=N\S(=O)(=O)c3cccs3)c3ccccc3C2=O)c(C)c1 returned MPTP block 8, DAGLB inhibitor 50*, GPR7 antagonist -5 and DAGLB confirm 53*.
Screening O=C(OCc1cn([C@H]2C[C@H](c3ccc(Cl)cc3)N(C(=O)c3cccs3)C[C@@H]2O)nn1)c1ccccc1 returned MPTP block -1, TAAR1 agonist 3, DAGLB inhibitor -4 and TAAR1 antagonist 9.
For Cc1ccccc1NC(=S)NC1CCCC1 the results were MPTP block 1, TAAR1 agonist 8, DAGLB inhibitor 1, GPR7 antagonist -14 and TAAR1 antagonist -5.
`O=C(NC1CCCCC1)C1c2ccccc2OCC(=O)N1CC(F)(F)F` (stereo unspecified) gave MPTP block 1, TAAR1 agonist 3 and TAAR1 antagonist 2.
`COc1cccc(C(C(=O)NC2CCCC2)N2CCN(c3ncccc3C#N)CC2)c1OC` (stereo unspecified) gave MPTP block -1, TAAR1 agonist 1 and TAAR1 antagonist 3.
Cc1ccc(C2C(/C=C3/SC(=S)NC3=O)=C(c3cccs3)Oc3ccccc32)cc1 (stereo unspecified) was read as MPTP block 99*, TAAR1 agonist 1, DAGLB inhibitor 39*, GPR7 antagonist -4, TAAR1 antagonist 56*, DAGLB confirm 44* and Rh123 counter 48*.
`C[C@@H](O)CC#Cc1ccc2oc(=O)c(-n3cc(-c4ccsc4)nn3)cc2c1` gave MPTP block 0, TAAR1 agonist 7, DAGLB inhibitor 1 and TAAR1 antagonist 14.
O=C(O)c1ccc(NC(=S)NC2CCCCC2)cc1 was read as MPTP block 0, TAAR1 agonist 2, DAGLB inhibitor 1, GPR7 antagonist -6 and TAAR1 antagonist -6.
Cc1ccc(-c2c(C(=O)N/N=C/c3cccc(Cl)c3)nnn2-c2nonc2N)cc1 was read as MPTP block -2, TAAR1 agonist 4, DAGLB inhibitor 1, GPR7 antagonist -19 and TAAR1 antagonist 35.
For CC(C)C1=CC2C3C(C(C(C)C)=CC(=O)[C@@]3(C)O)C1C(=O)C2(C)O (stereo partly specified) the results were TAAR1 agonist 2 and TAAR1 antagonist -9.
N=C1/C(=C/c2cccn2Cc2ccc(F)cc2)C(=O)N=C2SC=CN12 was read as MPTP block -1, TAAR1 agonist 3, DAGLB inhibitor 3, GPR7 antagonist -21 and TAAR1 antagonist 4.
Screening CCOC(=O)C1=CCN(S(=O)(=O)c2ccccc2C)C1c1ccccc1 (stereo unspecified) returned MPTP block 0, TAAR1 agonist 1 and TAAR1 antagonist -20.
For Cc1ccc(C)c(NC2=C(Cl)C(=O)OC2OC(=O)c2ccco2)c1 (stereo unspecified) the results were MPTP block 0, TAAR1 agonist 5, DAGLB inhibitor 40*, GPR7 antagonist 0, TAAR1 antagonist 28 and DAGLB confirm 34.
`COc1ccc(N(CC(=O)NCc2ccco2)S(C)(=O)=O)cc1` gave MPTP block -1, TAAR1 agonist 7, DAGLB inhibitor 65*, GPR7 antagonist 4, TAAR1 antagonist 0 and DAGLB confirm -9.
Oc1c(Br)cc(Br)cc1/C=N/NC(=S)N[C@H]1CC2C=CC1C2 (stereo partly specified) was read as MPTP block 84*, TAAR1 agonist 0, DAGLB inhibitor 35*, GPR7 antagonist -1, TAAR1 antagonist 6, DAGLB confirm 27 and Rh123 counter 58*.
`Nc1nc(-c2ccccc2)c(N=Nc2ccc(Cl)cc2)s1` gave MPTP block 7, TAAR1 agonist 0, DAGLB inhibitor 51*, GPR7 antagonist 1, TAAR1 antagonist -23 and DAGLB confirm 84*.
O=C(CSc1nc2ccccc2o1)N1CCCC1 was read as MPTP block 0, TAAR1 agonist 2, DAGLB inhibitor 49*, GPR7 antagonist 3, TAAR1 antagonist -7 and DAGLB confirm 1.
For N#CC(C#N)=NNc1ccc([N+](=O)[O-])cc1 the results were MPTP block 90*, TAAR1 agonist 4, DAGLB inhibitor 39*, GPR7 antagonist -12, TAAR1 antagonist -21, DAGLB confirm 58* and Rh123 counter 78*.
Screening O=C1C(Nc2ccc(O)cc2)=C/C(=N/S(=O)(=O)c2cccs2)c2ccccc21 returned MPTP block 10, TAAR1 agonist 4, DAGLB inhibitor 37*, GPR7 antagonist -23, TAAR1 antagonist 46 and DAGLB confirm 44*.
Screening O=C(N/N=C/c1ccc(O)c(O)c1O)/C(=C/c1ccc([N+](=O)[O-])cc1)NC(=O)c1ccccc1 returned MPTP block 6, TAAR1 agonist 5, DAGLB inhibitor 35*, GPR7 antagonist 5, TAAR1 antagonist 3 and DAGLB confirm 19.
CCOC(=O)c1cnc(SCC(=O)Nc2ccc(N3CCOCC3)c(Cl)c2)nc1N was read as MPTP block 0, TAAR1 agonist 3, DAGLB inhibitor 1, GPR7 antagonist -10 and TAAR1 antagonist -10.
For Cc1ccc(NC2=C(Cl)C(=O)OC2OC(=O)c2ccco2)c(C)c1 (stereo unspecified) the results were MPTP block 5, TAAR1 agonist 6, DAGLB inhibitor 36*, GPR7 antagonist -6, TAAR1 antagonist 23 and DAGLB confirm 33.
Screening COc1ccc(Nc2nc3nonc3nc2N2CCCCC2)cc1 returned MPTP block 8, TAAR1 agonist -1, DAGLB inhibitor -2, GPR7 antagonist -1 and TAAR1 antagonist -36.
For CCCCCCCCN1C(=O)[C@H](CC(=O)NCc2ccc(OC)c(OC)c2)C[C@@]2(C(=O)OC)CCCCC=C12 the results were MPTP block 0, TAAR1 agonist -2 and TAAR1 antagonist 6.
Screening Cc1ccc(NC2=C(Cl)C(=O)OC2OC(=O)c2ccco2)cc1C (stereo unspecified) returned MPTP block 2, TAAR1 agonist 1, DAGLB inhibitor 39*, GPR7 antagonist -2, TAAR1 antagonist 4 and DAGLB confirm 36*.
Screening Cc1ccc(Cl)cc1NC1=C/C(=N\S(=O)(=O)c2cccs2)c2ccccc2C1=O returned MPTP block 13, TAAR1 agonist 8, DAGLB inhibitor 43*, GPR7 antagonist -19, TAAR1 antagonist 33 and DAGLB confirm 46*.
For O=C(NC1CCCCCCC1)c1ccccc1O the results were MPTP block 0, TAAR1 agonist 10, DAGLB inhibitor -5, GPR7 antagonist -1 and TAAR1 antagonist 3.
